For orientation: inhibition means the change of the read-out against control, counted positive when it falls.

Activity calls are given as the source filed them. The rule behind the calls is not given here.

The target in assay [1] is T1, Transforming growth factor beta-1 proprotein/Mothers against decapentaplegic homolog 3 (Mus musculus) (UniProt P04202+Q8BUN5). As to the kind of experiment: Inhibition of TGF-beta1/smad3 signaling pathway in mouse NIH/3T3 cell extract assessed as decrease in Smad3 phosphorylation at 10 uM after 30 mins by Western blot analysis. The class given is protein assay. In general terms: A western blot detects proteins with antibodies after separation by electrophoresis.
T1 sequence (P04202 279-390 limits assumed): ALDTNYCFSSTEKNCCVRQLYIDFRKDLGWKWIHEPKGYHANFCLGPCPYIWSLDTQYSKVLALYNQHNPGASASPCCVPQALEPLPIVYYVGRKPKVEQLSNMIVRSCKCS
T1 sequence (Q8BUN5 2-425 partner limits assumed): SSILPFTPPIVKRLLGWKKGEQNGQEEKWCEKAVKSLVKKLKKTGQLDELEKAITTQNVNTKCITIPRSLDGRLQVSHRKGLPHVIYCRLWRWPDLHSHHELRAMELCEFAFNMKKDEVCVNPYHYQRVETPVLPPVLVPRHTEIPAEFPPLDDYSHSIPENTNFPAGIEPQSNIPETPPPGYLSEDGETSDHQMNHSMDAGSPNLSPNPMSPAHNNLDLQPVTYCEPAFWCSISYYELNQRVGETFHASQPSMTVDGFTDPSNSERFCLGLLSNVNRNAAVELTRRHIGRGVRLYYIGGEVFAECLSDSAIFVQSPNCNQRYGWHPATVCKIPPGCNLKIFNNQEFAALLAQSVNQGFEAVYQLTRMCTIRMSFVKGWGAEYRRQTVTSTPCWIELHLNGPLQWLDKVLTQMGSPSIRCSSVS

For assay [2], the system named is Mus musculus. The experiment in a line: In vivo inhibition of TGF-beta1/smad3 signaling pathway in bleomycin-induced pulmonary fibrosis in C57BL/6 mouse model assessed as decrease in Col1 level in lung tissue at 100 mg/kg, po qd administered from day 7 to 14 by immunohistochemical analysis. The class given is functional, organism-based. In short, it runs like this:
(§1)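 Lungs from bleomycin-challenged C57BL/6 mice (2 U/kg intratracheal; 100 mg/kg daily, days 7-14) were paraffin-embedded and dewaxed. Citrate (0.01 M) microwave antigen retrieval, then 5% serum block. Primary antibodies overnight at 4 °C: α-SMA 1:200, collagen I 1:100, p-Smad3 1:50. Secondary antibody 1 h at room temperature, then hematoxylin counterstain and microscopy.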

The test system of assay [3] is Mus musculus. The experiment in a line: In vivo inhibition of TGF-beta1/smad3 signaling pathway in bleomycin-induced pulmonary fibrosis in C57BL/6 mouse model assessed as decrease in Col1 protein expression level in lung tissue at 100 mg/kg, po qd administered from day 7 to 14 by Western blot analysis. The class given is functional, organism-based.
Assay [4] deals with Mus musculus. The experiment in a line: Antifibrotic activity in bleomycin-induced pulmonary fibrosis in C57BL/6 mouse model assessed as decrease in collagen content in lung at 100 mg/kg, po qd administered from day 7 to 14 by spectrophotometric method. The class given is functional, organism-based. Summed up: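 Bleomycin model as above: 2 U/kg intratracheal in male C57BL/6 mice, 100 mg/kg daily from day 7 to day 14. Right lungs collected at day 14, dried and acid-hydrolysed, filtered, and pH adjusted to 6.5-8.0. Hydroxyproline then measured by chloramine-T spectrophotometry.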

The test system of assay [5] is Mus musculus. As to the kind of experiment: In vivo inhibition of TGF-beta1/smad3 signaling pathway in bleomycin-induced pulmonary fibrosis in C57BL/6 mouse model assessed as decrease in alpha-SMA level in lung tissue at 100 mg/kg, po qd administered from day 7 to 14 by immunohistochemical analysis. The class given is functional, organism-based. In short, it runs like this:
as §1

Assay [6] concerns the target T1, Transforming growth factor beta-1 proprotein/Mothers against decapentaplegic homolog 3 (Mus musculus). The experiment in a line: Inhibition of TGF-beta1/smad3 signaling pathway in mouse NIH/3T3 cells assessed as decrease in ECM production at 10 uM after 24 hrs. The class given is cell-based.
Assay [7] has as its system Mus musculus. The experiment in a line: In vivo inhibition of TGF-beta1/smad3 signaling pathway in bleomycin-induced pulmonary fibrosis in C57BL/6 mouse model assessed as decrease in smad3 phosphorylation level in lung tissue at 100 mg/kg, po qd administered from day 7 to 14 by immunohistochemical analysis. The class given is functional, organism-based. In short, it runs like this:
as §1

Assay [8] relates to Mus musculus. The experiment in a line: Antifibrotic activity in bleomycin-induced pulmonary fibrosis in C57BL/6 mouse model assessed as fibrotic area in lungs at 100 mg/kg, po qd administered from day 7 to 14 by hematoxylin-eosin staining based fluorescence microscopy. The class given is functional. In short, it runs like this: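 Male C57BL/6 mice (7-8 weeks, n=5/group) given intratracheal bleomycin 2 U/kg under chloral hydrate anaesthesia. Dosing at 100 mg/kg daily from day 7 to day 14, sacrifice at day 14. Left lungs formalin-fixed, paraffin-embedded, 5 µm sections HE-stained. Fibrosis ratio taken as fibrotic-region pixels over total lung pixels.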

Assay [9] addresses T1, Transforming growth factor beta-1 proprotein/Mothers against decapentaplegic homolog 3 (Mus musculus). The experiment in a line: Inhibition of TGF-beta1/smad3 signaling pathway in mouse NIH/3T3 cells at 40 uM after 18 hrs by CAGA-luciferase reporter gene assay. The class given is cell-based. Summed up: (§2)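 CAGA12-luciferase NIH3T3 cells stimulated with TGF-β1 (5 ng/mL) in 0.1% FBS DMEM alongside compound at 5, 10, 20 and 40 µM for 18 h. Lysate luciferase read over the first 20 s. Triplicate.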
On the technique in general: In a reporter assay the amount or activity of a reporter protein is the signal.

For assay [10] the target is unchanged. The experiment in a line: Inhibition of TGF-beta1/smad3 signaling pathway in mouse NIH/3T3 cell extract assessed as decrease in alpha-SMA protein expression at 10 uM after 24 hrs by Western blot analysis.
Assay [11] has the same target. The experiment in a line: Inhibition of TGF-beta1/smad3 signaling pathway in mouse NIH/3T3 cells at 10 uM after 18 hrs by CAGA-luciferase reporter gene assay relative to control. The class given is cell-based. In short, it runs like this:
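CAGA12-luciferase stably transfected NIH3T3 cells plated overnight. Treated with TGF-β1 (5 ng/mL) with or without compound at 10 µM in DMEM containing 0.1% FBS for 18 h. Lysate luminescence integrated over the first 20 s. Inhibition ratio calculated from TGF-β1-stimulated signal of treated versus control wells; mean of three independent experiments.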

The target of assay [12] is Transforming growth factor beta-1 proprotein (Mus musculus) (UniProt P04202). The experiment in a line: Inhibition of TGF-beta1 in mouse Mlg cells assessed as reduction in Col1a1 mRNA expression level at 10 uM after 24 hrs by qRT-PCR method. The class given is cell-based. Summed up: (§3)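 Mlg lung fibroblasts treated with or without TGF-β1 (5 ng/mL) plus compound at 10 µM for 24 h. α-SMA, Col1a1 and Fn1 mRNA measured by real-time PCR with β-actin reference primers. n=3.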
Chain of Transforming growth factor beta-1 proprotein (Mus musculus) (P04202 whole entry): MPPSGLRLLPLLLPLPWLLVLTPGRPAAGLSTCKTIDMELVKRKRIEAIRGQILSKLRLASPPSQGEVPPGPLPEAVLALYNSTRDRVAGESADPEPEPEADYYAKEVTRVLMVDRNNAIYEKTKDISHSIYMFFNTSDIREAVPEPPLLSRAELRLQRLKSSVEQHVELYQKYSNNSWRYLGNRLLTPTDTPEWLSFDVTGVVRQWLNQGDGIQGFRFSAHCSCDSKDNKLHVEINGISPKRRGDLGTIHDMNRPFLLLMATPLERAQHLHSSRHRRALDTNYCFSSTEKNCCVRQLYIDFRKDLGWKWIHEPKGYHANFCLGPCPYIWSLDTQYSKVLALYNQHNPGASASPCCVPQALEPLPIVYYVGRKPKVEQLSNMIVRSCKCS

For assay [13] the target is unchanged. As to the kind of experiment: Inhibition of TGF-beta1 in mouse Mlg cells assessed as decrease in cell viability at 10 uM after 24 hrs by MTT assay. The class given is cell-based. In short, it runs like this: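 Mlg cells exposed to TGF-β1 (5 ng/mL) with or without compound at 10 µM for 24 h; DMSO-treated cells served as control. MTT added for 4 h, then DMSO, and absorbance read. Viability normalized to control as 100%. Triplicate.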

Assay [14] has the same target. As to the kind of experiment: Inhibition of TGF-beta1 in mouse Mlg cells assessed as reduction in cell migration at 10 uM after 24 hrs by wound healing based light microscopy. In short, it runs like this: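 Confluent Mlg monolayers scratched to a 100-µm wound. Cells then cultured in serum-free medium with or without TGF-β1 (5 ng/mL) and compound at 10 µM. Light-microscope images taken at 0, 12 and 24 h; wound area expressed relative to the initial scratch.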

Assay [15] has the same target. The experiment in a line: Inhibition of TGF-beta1 in mouse Mlg cells assessed as reduction in fibronectin mRNA expression level at 10 uM after 24 hrs by qRT-PCR method. The class given is cell-based. In short, it runs like this: as §3
(In general: In qPCR the cycle at which signal appears reflects the starting amount.)

The target is the same in assay [16]. The experiment in a line: Inhibition of TGF-beta1 in mouse Mlg cells assessed as reduction in alpha-SMA mRNA expression level at 10 uM after 24 hrs by qRT-PCR method. The class given is cell-based. Summed up: as §3
Assay [17] has as its target T1, Transforming growth factor beta-1 proprotein/Mothers against decapentaplegic homolog 3 (Mus musculus). The experiment in a line: Inhibition of TGF-beta1/smad3 signaling pathway in mouse NIH/3T3 cells at 5 to 40 uM after 18 hrs by CAGA-luciferase reporter gene assay. The class given is cell-based. In short, it runs like this:
as §2

Regarding `CCOC(=O)/C=C/C(=O)O[C@@H]1CC[C@]2(C)C[C@H]3OC(=O)[C@@H](CN(C)C)[C@H]3C[C@H]2[C@@]12CO2.O=C(O)/C=C/C(=O)O`, the inhibition entry (in assay [1]; with Mus musculus [2]; in the assay with Mus musculus [3]; in the assay on Mus musculus [5]; in assay [6]; in the assay on Mus musculus [7]) was “Active” each time. Also, the inhibition result in [9] and in assay [10] was “Active” throughout. For the same molecule, in the assay with Mus musculus [4], the outcome was Active. The Activity with Mus musculus [8] is given as 53.5%.

As to `C=C1C(=O)O[C@@H]2C[C@@]3(C)CC[C@@H](OC(=O)[C@@H](NC(=O)OC(C)(C)C)C(C)C)C(=C)[C@@H]3C[C@H]12`, in assay [11], the inhibition is 22%.

For the molecule `C=C1C(=O)O[C@@H]2C[C@@]3(C)CCC(=O)C(=C)[C@@H]3C[C@H]12`, the inhibition in assay [11] was 2.24%.

For `C=C1C(=O)O[C@@H]2C[C@@]3(C)CC[C@@H](OC(=O)C4CC4)C(=C)[C@@H]3C[C@H]12`, the inhibition in assay [11] was found to be 4.63%.

For `C=C1C(=O)O[C@@H]2C[C@@]3(C)CC[C@@H](OC(=O)/C=C/C(=O)OCC)[C@]4(CO4)[C@@H]3C[C@H]12`, the inhibition result in assay [12], in assay [13] and in [14] was “Active” in each case. Further, the inhibition in assay [11] amounted to 71.3%.

In the case of `C=C1C(=O)O[C@@H]2C[C@@]3(C)CC[C@@H](OC(=O)CCCCCCC)[C@]4(CO4)[C@@H]3C[C@H]12`, the inhibition in assay [11] was -7.65%.

For the molecule `C=C1C(=O)O[C@@H]2C[C@@]3(C)CC[C@@H](OC(=O)/C=C/CCC)[C@]4(CO4)[C@@H]3C[C@H]12`, in assay [11], the inhibition was found to be 13.5%.

Take `C=C1C(=O)O[C@@H]2C[C@@]3(C)CC[C@@H](OC(C)=O)[C@]4(CO4)[C@@H]3C[C@H]12`: the inhibition in assay [11] was -2.36%.

For the molecule `C=C1C(=O)O[C@@H]2C[C@@]3(C)CCC[C@]4(CO4)[C@@H]3C[C@H]12`, the inhibition in assay [11] turned out to be 3.08%.

For `C=C1C(=O)O[C@@H]2C[C@@]3(C)CC[C@@H](O)[C@]4(CO4)[C@@H]3C[C@H]12`, the inhibition result in assay [12], in assay [15], in assay [13], in assay [14] and in assay [16] was “Active” each time. For the same molecule, the inhibition in [11] was found to be 46%.

`C=C1[C@H](O)CC[C@]2(C)C[C@H]3OC(=O)[C@@H](CN(C)C)[C@H]3C[C@@H]12`: the inhibition result in [17] was “Active”.

On to `CN(C)C[C@@H]1C(=O)O[C@@H]2C[C@@]3(C)CC[C@@H](OC(=O)C4=CCCCC4)[C@]4(CO4)[C@@H]3C[C@H]12`, for which the inhibition result in assay [17] is “Active”.

Turning to `C=C1C(=O)O[C@@H]2C[C@@]3(C)CC[C@@H](OC(=O)c4ccccc4)[C@]4(CO4)[C@@H]3C[C@H]12`, the inhibition in [11] came out at 26.7%.

Regarding `C=C1C(=O)O[C@@H]2C[C@@]3(C)CC[C@@H](O[Si](C)(C)C(C)(C)C)C(=C)[C@@H]3C[C@H]12`, in [11], the inhibition turned out to be 27.8%.

With `C=C1C(=O)O[C@@H]2C[C@@]3(C)CC[C@@H](OC(C)=O)C(=C)[C@@H]3C[C@H]12`, the inhibition in assay [11] was 6.58%.

With `C=C1C(=O)O[C@@H]2C[C@@]3(C)CC[C@@H](OC(=O)[C@@H](NC(=O)OC(C)(C)C)C(C)C)[C@]4(CO4)[C@@H]3C[C@H]12`, the inhibition in assay [11] amounted to 17.1%.

Consider `C=C1C(=O)O[C@@H]2C[C@@]3(C)CC[C@@H](OC(=O)CP(=O)(OCC)OCC)[C@]4(CO4)[C@@H]3C[C@H]12`, for which the inhibition in assay [11] stood at 3.67%.

For the molecule `C=C1C(=O)O[C@@H]2C[C@@]3(C)CCC[C@H](C)[C@@]34O[C@H]4[C@H]12`, the inhibition entry in assay [12], in assay [15], in assay [13], in [14] and in assay [16] was “Active” throughout. For the same molecule, the inhibition in assay [11] stood at 77.7%.

Regarding `C=C1C(=O)O[C@@H]2C[C@@]3(C)CC[C@@H](O)C(=C)[C@@H]3C[C@H]12`, the inhibition result in assay [12], in assay [15], in assay [13] and in assay [14] was “Active” each time. Also, the inhibition in assay [11] was determined as 61.9%.

In the case of `C=C1C(=O)O[C@@H]2C[C@@]3(C)CC[C@@H](OC(=O)C4=CCCCC4)[C@]4(CO4)[C@@H]3C[C@H]12`, the inhibition entry in [14] was “inactive”. Besides, the inhibition in assay [11] turned out to be 34.8%.

As for `C#CCCCC(=O)O[C@@H]1CC[C@]2(C)C[C@H]3OC(=O)C(=C)[C@H]3C[C@H]2[C@@]12CO2`, the inhibition in assay [11] is 6.65%.

Source of the values: ChEMBL document CHEMBL4270598, “Synthesis and discovery of a drug candidate for treatment of idiopathic pulmonary fibrosis through inhibition of TGF-β1 pathway” (Eur J Med Chem, 2018).
